Screens: PubChem, several laboratories
In the library only some 2.6% were active in any assay of this set; here they are far more common.
SENP7 block = SENP7 protease inhibition | Q9BQF6 | recombinant SENP7, Z-RLRGG-aminoluciferin luminescence, 40 min | inhibition, % at 5 µM | actives 1.5% (n = 330,000) | AID 434973;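 active means inhibition above about 50% at the single test dose, limit read from the data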
SENP1 inh = blocks the human SENP1 SUMO protease catalytic domain; Q9P0U3; recombinant SENP1 catalytic domain, CyPet-SUMO1-YPet FRET cleavage; inhibition, % at 10 µM; actives 0.21% (n = 360,000); AID 624204;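 active means inhibition at least 30% at 10 µM, raw YFP signal under a set limit, fluorescence ratio 0.5 to 1.5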
Target sequence (Q9P0U3 419-644 limits assumed): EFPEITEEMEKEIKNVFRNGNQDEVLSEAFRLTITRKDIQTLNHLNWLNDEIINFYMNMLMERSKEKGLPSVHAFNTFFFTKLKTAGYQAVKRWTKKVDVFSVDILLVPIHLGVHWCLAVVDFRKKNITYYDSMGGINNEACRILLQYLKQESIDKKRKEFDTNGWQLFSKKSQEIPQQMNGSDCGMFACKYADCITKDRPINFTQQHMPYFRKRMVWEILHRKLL
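Test system: hSENP1 catalytic domain, recombinant; Amount: 20 pM final SENP1 enzyme; Medium: Tris pH 8 buffer plus EDTA, NaCl, BME, BSA, NP40, catalase; Schedule: 50 min enzyme reaction, room temperature, light-protected; Technique: FRET fluorescence in CFP and YFP emission channels; Controls: no-enzyme wells low, DMSO-plus-enzyme wells high control.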
SENP6 block = blocks the human protease SENP6 | actives 1.8% (n = 330,000) | inhibition, % at 10 µM | Q9GZR1 | Recombinant SENP6 catalytic domain, aminoluciferin luminescence;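 active means inhibition above about 50% at the single tested dose, limit read from the data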
Target sequence (Q9GZR1 628-1112 limits assumed): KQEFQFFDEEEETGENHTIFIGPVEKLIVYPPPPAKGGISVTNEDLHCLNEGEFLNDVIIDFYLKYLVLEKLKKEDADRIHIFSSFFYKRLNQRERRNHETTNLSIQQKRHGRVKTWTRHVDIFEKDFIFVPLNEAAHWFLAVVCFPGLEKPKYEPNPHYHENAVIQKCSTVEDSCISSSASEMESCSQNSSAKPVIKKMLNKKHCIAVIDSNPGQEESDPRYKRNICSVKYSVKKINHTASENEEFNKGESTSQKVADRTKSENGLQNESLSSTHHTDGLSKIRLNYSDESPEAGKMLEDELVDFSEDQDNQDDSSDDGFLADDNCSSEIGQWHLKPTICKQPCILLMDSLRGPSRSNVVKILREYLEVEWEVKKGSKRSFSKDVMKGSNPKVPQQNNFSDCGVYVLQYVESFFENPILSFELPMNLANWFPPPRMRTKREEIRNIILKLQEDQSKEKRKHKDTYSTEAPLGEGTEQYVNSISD
SENP8 block-1 = SENP8 protease inhibition; purified SENP8, Z-RLRGG-aminoluciferin cleavage, luminescence; inhibition, % at 10 µM; actives 1.2% (n = 330,000); Q96LD8; in the data active means inhibition above about 50%
SENP8 block-2 = inhibitors of human SENP8 protease. Q96LD8. actives 0.64% (n = 360,000). inhibition, % at 20 µM. recombinant SENP8, Nedd8 substrate fluorescence. AID 602440; in the data active means inhibition mostly above about 40%, no sharp cut-off; inactive means mostly below about 27%
Platelet DG rel = modulates dense granule release in human platelets; human platelet-rich plasma, SFLLRN dense granule ATP release, luminescence; actives 0.22% (n = 300,000); inhibition, %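 (compounds screened at 7.5 µM in platelet-rich plasma)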;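 active means mean replicate score, as percent of positive control, at or above 50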
SENP8 confirm = confirmation of human SENP8 protease inhibitors. shares compounds with SENP7 block. Recombinant SENP8, Z-RLRGG-aminoluciferin luminescence, 60 min. inhibition, % at 12.5 µM. actives 40% (n = 6,200);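 active means mean inhibition across replicates above about 50%, limit read from the data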
SENP6 conf = confirmation of human SENP6 protease inhibitors. shares compounds with SENP7 block. recombinant SENP6, Z-RLRGG-aminoluciferin luminescence. AID 488915. inhibition, % at 12.5 µM. actives 58% (n = 6,200)
SENP7 confirm = confirmation of human SENP7 protease inhibitors. shares compounds with SENP7 block. recombinant SENP7, Z-RLRGG-aminoluciferin luminescence, 40 min. inhibition, % at 12.5 µM. actives 69% (n = 6,200)
Casp3 select = selectivity test for SENP inhibitors: human caspase-3 inhibition | shares compounds with SENP7 block | purified caspase-3, Z-DEVD-aminoluciferin luminescence, 60 min | inhibition, % at 12.5 µM | actives 60% (n = 6,200);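 active means mean inhibition above about 50%, limit read from the data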
SENP luc ctr = interferes with luciferase luminescence in SENP counter-screen | shares compounds with SENP7 block | Pre-incubated SENP8/Z-RLRGG-aminoluciferin, luciferase luminescence interference | inhibition, % at 12.5 µM | actives 39% (n = 6,200);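 active means mean inhibition above about 50% when retested at one dose, limit read from the data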
A number is an active result; – = inactive; · = no result given.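 How the source made its calls, unless noted: active means mean inhibition above about 50% in the one-dose retest (limit read from the data); inactive means the rest.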

SMILES | SENP7 block | SENP1 inh | SENP6 block | SENP8 block-1 | SENP8 block-2 | Platelet DG rel | SENP8 confirm | SENP6 conf | SENP7 confirm | Casp3 select | SENP luc ctr
O=C(/C=C/c1cccs1)Nc1cccnc1 | – | – | – | – | – | – | · | · | · | · | ·
COc1ccc(/C=N/NC(=O)c2[nH]ncc2Br)c(OC)c1 | 87 | – | 82 | 75 | – | – | 80 | 81 | 97 | 93 | –
O=C(Nc1nc2ccccc2[nH]1)c1ccccc1O | 92 | – | 88 | 82 | – | – | – | 80 | 64 | 92 | –
Cc1ccc(Nc2nc(N)c3ccccc3n2)cc1C | 92 | – | – | 93 | – | – | 94 | 96 | 101 | 94 | 96
O=C(Nc1ccc(Cl)cc1)c1ccc(Br)cc1F | – | – | 50.7 | – | – | – | – | – | – | – | –
Cc1ccc(Nc2c(-c3ccc(N(C)C)cc3)nc3ncccn23)cc1 | – | – | – | – | – | – | · | · | · | · | ·
O=C(CNS(=O)(=O)c1ccc(Br)cc1)N1CCN(Cc2ccccc2)CC1 | – | – | – | – | – | – | · | · | · | · | ·
COc1ccccc1NC(=O)COC(=O)c1ccc([N+](=O)[O-])s1 | 51 | – | 91 | 72 | – | – | 75 | 85 | – | – | –
CCC(CC)C(=O)N(C)c1c(C)nc2c(OCc3ccc(F)c(F)c3)cccn12 | · | – | · | · | – | · | · | · | · | · | ·
CCCOc1ccccc1C1C(C(=O)OC)=CN(C(C)C)C=C1C(=O)OC | – | – | – | – | – | – | · | · | · | · | ·
COc1ccc(-n2c(O)c(/C=N/NS(=O)(=O)c3cccc([N+](=O)[O-])c3)c3ccccc3c2=O)cc1OC | – | – | 53 | – | – | – | – | – | – | – | –
COC(C(=O)N1CCC(n2nccc2NC(=O)C2CC2)CC1)c1ccccc1 (stereo not drawn) | – | – | – | – | – | – | · | · | · | · | ·
Cc1ccc(-c2cnc3c(Cl)c(C)nn3c2)cc1 | 94 | – | 65 | 68 | – | – | 69 | 70 | 75 | 80 | –
COc1ccc(C=Nc2cccc3c(=O)[nH][nH]c(=O)c23)c2ccccc12 | – | – | – | – | – | – | · | · | · | · | ·
O=C1c2ccccc2C(Nc2ccc(Cl)cc2)N1CCN1CCOCC1 (stereo not drawn) | – | – | – | – | – | – | · | · | · | · | ·
O=C(Cc1ccccc1F)NCC1(N2CCOCC2)CCCCC1 | – | – | – | – | – | – | · | · | · | · | ·
CCC(=O)Nc1cccc(-c2ccc(N3CCC(C)CC3)nn2)c1 | 59 | – | 69 | – | – | – | – | 56 | 84 | 73 | –
COc1ccc(C(=O)Nc2cnccn2)cc1[N+](=O)[O-] | – | – | – | – | – | – | · | · | · | · | ·
CC(OC(=O)c1ccc2c(=O)n3c(nc2c1)CCC3)C(=O)NC1CCCCC1C (stereo not drawn) | – | – | – | – | – | – | · | · | · | · | ·
Cc1cc(-c2ccc3c(c2)COc2c4ccccc4nn2-3)on1 | – | – | 93 | 86 | – | – | – | – | – | – | –
CC(/C=C1\SC(=S)N(NS(=O)(=O)c2ccc(C)cc2)C1=O)=C\c1ccccc1 | – | – | – | 84 | – | – | – | 84 | – | – | –
O=C(CSC(=S)N1CCCC1)c1ccccc1 | 54 | – | 64 | – | – | – | 52 | 52 | 78 | 70 | 56
Cc1ccc(C(=O)Nc2ccc3nccnc3c2)cc1 | 73 | – | 67 | 51 | – | – | 56 | 55 | 87 | 83 | –
COc1ccc2cc(C(c3nnnn3C3CCCC3)N3CCc4ccccc4C3)c(=O)[nH]c2c1 (stereo not drawn) | 74 | – | – | 66 | – | – | – | – | – | – | –
CN(C(=O)c1ccccc1-c1ncc[nH]1)C1CCCN(Cc2ccccc2F)C1 (stereo not drawn) | – | – | – | – | – | – | · | · | · | · | ·
SMILES | SENP7 block | SENP1 inh | SENP6 block | SENP8 block-1 | SENP8 block-2 | Platelet DG rel | SENP8 confirm | SENP6 conf | SENP7 confirm | Casp3 select | SENP luc ctr
O=C(/C=C/Nc1ccc(F)cc1Br)c1ccccc1 | 100 | – | 96 | 94 | – | 52 | – | – | – | 75 | –
C=C(C)[C@H]1CC=C(C)/C(=N/NC(=O)CNc2ccccc2OC)C1 | – | – | – | – | – | – | · | · | · | · | ·
CN(C(=O)COC(=O)c1cccnc1Nc1cccc(C(F)(F)F)c1)C1CCS(=O)(=O)C1 (stereo not drawn) | – | – | – | – | – | – | · | · | · | · | ·
Cc1ccc(C(=O)Nc2ccccc2C(=O)O)cc1S(=O)(=O)Nc1ccccc1 | – | – | 62 | – | – | – | 55 | 52 | 73 | – | 63
Cc1ccccc1C(=O)NNC(=O)CSc1nc(-c2ccccc2)cc(=O)[nH]1 | – | – | – | – | – | – | · | · | · | · | ·
Clc1ccccc1-c1nnc(-c2cccs2)o1 | 80 | – | 81 | 72 | – | – | 75 | 74 | 92 | 79 | 55
CCOc1ccc2nc(NC(=O)c3ccccn3)sc2c1 | 98 | – | 97 | 94 | – | 81 | – | 78 | 85 | 87 | –
O=C(Nc1nc2c(F)cc(F)cc2s1)c1ccccn1 | 93 | – | 70 | 64 | – | – | 61 | 69 | – | 79 | –
CC(C)CNC(=S)NNC(=O)c1csc2c1CCCC2 | 50 | – | – | – | – | – | – | – | – | – | –
COc1ccc(CNC(=O)c2ccc3c(c2)N(C)CCS3)cc1 | – | – | – | – | – | – | · | · | · | · | ·
COc1ccc(OC)c(-n2nnnc2SCC(=O)Nc2ccc3c(c2)OCCO3)c1 | – | – | – | – | – | – | · | · | · | · | ·
O=C(c1ccccc1)c1cc2ccccc2o1 | 65.5 | – | 74.3 | 50.8 | – | – | – | 58.1 | 82.5 | 52.9 | –
CCCNC(=O)C1(C)CCCN(C(=O)c2ccc(OC(F)F)cc2)C1 (stereo not drawn) | · | – | · | · | – | · | · | · | · | · | ·
C=CCn1c(NC(=O)c2ccccc2Cl)c(C#N)c2nc3ccccc3nc21 | – | – | 93.8 | 96.7 | – | – | – | 73.3 | 65.7 | – | –
CCC(CC)Nc1ccc(C(CC(N)=O)NC(=O)Cc2cccc3ccccc23)cc1[N+](=O)[O-] (stereo not drawn) | – | – | – | – | – | – | · | · | · | · | ·
CN(C)c1ccc(N=Nc2nccs2)cc1 | · | – | · | · | – | · | · | · | · | · | ·
O=C(O)c1cc(O)ccc1N=Nc1ccccc1 | – | – | – | – | – | – | · | · | · | · | ·
CCOC(=O)c1ccc(-c2ccc(CO)o2)cc1 | 55 | – | 65 | – | – | – | 60 | 57 | 86 | 73 | 64
Cc1cc(COc2ccccc2)oc1C(=O)O | 99.7 | – | 95.2 | 97.4 | – | – | 98.7 | 99.6 | 102.8 | 88.5 | 98.0
